Assay results published in ChEMBL document CHEMBL4190246, “Phytochemical Studies on Two Australian Anigozanthos Plant Species” (J Nat Prod, 2017).
Calls of active or inactive are those of the source. No cut-off for these calls is given here.

Tests used:
Format in all cases: functional, organism-based
[1] = system: Escherichia coli; assay: Antimicrobial activity against Escherichia coli ATCC 25922 at 32 ug/ml after 18 hrs
Summary of the method: (§1)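 Single-concentration screen: samples from 10 mg/mL DMSO stocks, duplicate wells; overnight culture in cation-adjusted Mueller Hinton broth at 37 °C, added to 5 × 10^5 CFU/mL, final compound 32 μg/mL; 37 °C, 18 h. Growth read as absorbance at 600 nm; percent inhibition against media-only and untreated-cell controls on the same plate, significance by Z-score.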

[2] = system: Cryptococcus neoformans; assay: Antimicrobial activity against Cryptococcus neoformans ATCC 208821 at 32 ug/ml after 24 hrs by resazurin dye based assay
Summary of the method: (§2)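 Fungi grown 3 days on yeast extract–peptone dextrose agar at 30 °C, then diluted in yeast nitrogen base broth to 2.5 × 10^5 CFU/mL. Samples from 10 mg/mL DMSO stocks, duplicate wells, final 32 μg/mL; 35 °C, 24 h. Resazurin added (0.001% final), 2 h more at 35 °C, absorbance at 530 nm. Percent inhibition against on-plate controls; Z-scores.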

[3] = system: Klebsiella pneumoniae; assay: Antimicrobial activity against Klebsiella pneumoniae ATCC 700603 at 32 ug/ml after 18 hrs; summary of the method: as §1
[4] = system: Acinetobacter baumannii; assay: Antimicrobial activity against Acinetobacter baumannii ATCC 19606 at 32 ug/ml after 18 hrs; conditions: ATCC 19606 = CIP 70.34 = JCM 6841; summary of the method: as §1
[5] = system: Pseudomonas aeruginosa; assay: Antimicrobial activity against Pseudomonas aeruginosa ATCC 27853 at 32 ug/ml after 18 hrs; summary of the method: as §1
[6] = system: Staphylococcus aureus; assay: Antimicrobial activity against methicillin-resistant Staphylococcus aureus ATCC 43300 at 32 ug/ml after 18 hrs
Summary of the method: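 Single-concentration screen (COADD): samples dissolved in DMSO at 10 mg/mL stock, plated in duplicate; overnight culture in cation-adjusted Mueller Hinton broth at 37 °C added to 5 × 10^5 CFU/mL, final 32 μg/mL. Incubated 37 °C. Read-out absorbance 600 nm; percent growth inhibition versus media-only and untreated-cell controls on the same plate; significance by Z-score from sample wells.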

[7] = system: Candida albicans; assay: Antimicrobial activity against Candida albicans ATCC 90028 at 32 ug/ml after 24 hrs by resazurin dye based assay; summary of the method: as §2
[8] = system: Acinetobacter baumannii; assay: Antimicrobial activity against Acinetobacter baumannii ATCC 19606 at 53.9 uM after 18 hrs; conditions: ATCC 19606 = CIP 70.34 = JCM 6841; summary of the method: as §1
[9] = system: Acinetobacter baumannii; assay: Antimicrobial activity against Acinetobacter baumannii ATCC 19606 at 94.9 uM after 18 hrs; conditions: ATCC 19606 = CIP 70.34 = JCM 6841; summary of the method: as §1
[10] = system: Acinetobacter baumannii; assay: Antimicrobial activity against Acinetobacter baumannii ATCC 19606 at 52.4 uM after 18 hrs; conditions: ATCC 19606 = CIP 70.34 = JCM 6841; summary of the method: as §1

SMILES	Activity [1]	Activity [2]	Activity [3]	Activity [4]	Activity [5]	Activity [6]	Activity [7]	Activity [8]	Activity [9]	Activity [10]
O=C1c2c(O)cc(O)cc2O[C@H](c2ccc(O)c(O)c2)[C@H]1O	inactive	inactive	inactive	inactive	inactive	inactive	inactive	–	–	–
C[C@@H]1O[C@@H](OC[C@H]2O[C@@H](Oc3c(-c4ccc(O)cc4)oc4cc(O)cc(O)c4c3=O)[C@H](O)[C@@H](O)[C@@H]2O)[C@H](O)[C@H](O)[C@H]1O	inactive	inactive	inactive	–	inactive	inactive	inactive	Active	–	–
NC(CCCC(OC(=O)/C=C/c1ccc(O)cc1)C(=O)O)C(=O)O (stereo unspecified)	inactive	inactive	inactive	–	inactive	inactive	inactive	–	Active	–
O=c1c(O)c(-c2ccc(O)cc2)oc2cc(O)cc(O)c12	inactive	inactive	inactive	inactive	inactive	inactive	inactive	–	–	–
O=C(/C=C/c1ccc(O)cc1)OC[C@H]1O[C@@H](Oc2c(-c3ccc(O)cc3)oc3cc(O)cc(O)c3c2=O)[C@H](O)[C@@H](O)[C@@H]1O	inactive	inactive	inactive	inactive	inactive	inactive	inactive	–	–	–
O=C(/C=C/c1ccc(O)cc1)O[C@H]1[C@H](O)[C@@H](O)[C@H](Oc2cc(O)c(O)c(C(=O)/C=C/c3ccc(O)cc3)c2)O[C@@H]1CO	inactive	inactive	inactive	inactive	inactive	inactive	inactive	–	–	–
C[C@@H]1O[C@@H](OC[C@H]2O[C@@H](Oc3c(-c4ccc(O)c(O)c4)oc4cc(O)cc(O)c4c3=O)[C@H](O)[C@@H](O)[C@@H]2O)[C@H](O)[C@H](O)[C@H]1O	inactive	inactive	inactive	inactive	inactive	inactive	inactive	–	–	–
O=c1cc(-c2ccc(O)c(O)c2)oc2cc(O[C@@H]3O[C@H](CO)[C@@H](O)[C@H](O)[C@H]3O)cc(O)c12	inactive	inactive	inactive	inactive	inactive	inactive	inactive	–	–	–
O=C(/C=C/c1ccc(O)cc1)OC[C@H]1O[C@@H](Oc2cc3c(O)cc(O)cc3[o+]c2-c2ccc(O)c(O)c2)[C@H](O)[C@@H](O)[C@@H]1O	inactive	inactive	inactive	inactive	inactive	inactive	inactive	–	–	–
C[C@@H]1O[C@@H](OC[C@H]2O[C@@H](Oc3cc4c(O)cc(O)cc4[o+]c3-c3ccc(O)c(O)c3)[C@H](O)[C@@H](O)[C@@H]2O)[C@H](O)[C@H](O)[C@H]1O	inactive	inactive	inactive	–	inactive	inactive	inactive	–	–	Active
O=C(/C=C/c1ccc(O)cc1)OC[C@H]1O[C@@H](Oc2c(-c3ccc(O)c(O)c3)oc3cc(O)cc(O)c3c2=O)[C@H](O)[C@@H](O)[C@@H]1O	inactive	inactive	inactive	inactive	inactive	inactive	inactive	–	–	–
O=C(O)[C@H]1O[C@@H](Oc2cc(O)c3c(=O)cc(-c4ccc(O)cc4)oc3c2)[C@H](O)[C@@H](O)[C@@H]1O	inactive	inactive	inactive	inactive	inactive	inactive	inactive	–	–	–
O=c1c(O[C@@H]2O[C@H](CO)[C@@H](O)[C@H](O)[C@H]2O)c(-c2ccc(O)c(O)c2)oc2cc(O)cc(O)c12	inactive	inactive	inactive	inactive	inactive	inactive	inactive	–	–	–
